Test results taken from ChEMBL document CHEMBL3045119, “Synthesis and fungicidal activity of novel aminophenazine-1-carboxylate derivatives” (J Agric Food Chem, 2010).
Converted amounts (≈) assume the structure as drawn.

Tests used:
[1] = test system: Botryosphaeria berengeriana; assay: Fungicidal activity against Botryosphaeria berengeriana assessed as inhibition of mycelium growth at 50 ug/mL by mycelium growth rate method; format: functional
In short: (§1)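 Mycelium growth rate method: colony diameters measured once mycelia had grown completely, and the relative inhibition rate (%) calculated from the diameters by formula. Phenazine-1-carboxylic acid ran as control. Values are the average of three replicate results.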

Fusarium graminearum [2] = assay: Fungicidal activity against Fusarium graminearum assessed as inhibition of mycelium growth at 50 ug/mL by mycelium growth rate method; format: functional; in short: as §1
Fusarium oxysporum [3] = assay: Fungicidal activity against Fusarium oxysporum assessed as inhibition of mycelium growth at 50 ug/mL by mycelium growth rate method; format: functional; in short: as §1
Mycosphaerella arachidis [4] = assay: Fungicidal activity against Mycosphaerella arachidis assessed as inhibition of mycelium growth at 50 ug/mL by mycelium growth rate method; format: functional; in short: as §1
Alternaria solani [5] = assay: Fungicidal activity against Alternaria solani assessed as inhibition of mycelium growth at 50 ug/mL by mycelium growth rate method; format: functional; in short: as §1
[6] = test system: Botryosphaeria berengeriana; assay: Fungicidal activity against Botryosphaeria berengeriana assessed as inhibition of mycelium growth by mycelium growth rate method; format: functional, organism-based; in short: as §1
Fusarium graminearum [7] = assay: Fungicidal activity against Fusarium graminearum assessed as inhibition of mycelium growth by mycelium growth rate method; format: functional, organism-based; in short: as §1
Fusarium oxysporum [8] = assay: Fungicidal activity against Fusarium oxysporum assessed as inhibition of mycelium growth by mycelium growth rate method; format: functional, organism-based; in short: as §1
Mycosphaerella arachidis [9] = assay: Fungicidal activity against Mycosphaerella arachidis assessed as inhibition of mycelium growth by mycelium growth rate method; format: functional, organism-based; in short: as §1
Alternaria solani [10] = assay: Fungicidal activity against Alternaria solani assessed as inhibition of mycelium growth by mycelium growth rate method; format: functional, organism-based; in short: as §1

SMILES	inhibition at 50 µg/mL [1] [%]	inhibition at 50 µg/mL (Fusarium graminearum [2]) [%]	inhibition at 50 µg/mL (Fusarium oxysporum [3]) [%]	inhibition at 50 µg/mL (Mycosphaerella arachidis [4]) [%]	inhibition at 50 µg/mL (Alternaria solani [5]) [%]	EC50 [6] [µg/mL]	EC50 (Fusarium graminearum [7]) [µg/mL]	EC50 (Fusarium oxysporum [8]) [µg/mL]	EC50 (Mycosphaerella arachidis [9]) [µg/mL]	EC50 (Alternaria solani [10]) [µg/mL]
CCOC(=O)c1cccc2nc3cc(N)c(OCC)cc3nc12	26.9	14.5	6.9	11.5	17.6	–	–	–	–	–
CCCOC(=O)c1cccc2nc3c(N)cccc3nc12	57.1	43.6	36.7	30	46.7	–	–	–	–	–
CCCCOC(=O)c1cccc2nc3c(N)cccc3nc12	15.6	2.7	21.4	8.3	24.2	–	–	–	–	–
COC(=O)c1cccc2nc3c(C(=O)CCc4ccccc4)cccc3nc12	31.4	30.3	28	0	4.3	–	–	–	–	–
COC(=O)c1cccc2nc3c(N)cccc3nc12	100	36.3	40	26.9	100	3 (≈ 11.8 µM)	> 50	> 50	> 50	20.5 (≈ 81.1 µM)
CCCCOC(=O)c1cccc2nc3cc(N)c(OCCCC)cc3nc12	25.5	23.6	0	13	13.3	–	–	–	–	–
COC(=O)c1cccc2nc3c(C(=O)c4ccc(Cl)cc4Cl)cccc3nc12	10.7	27.3	7.1	0	3.4	–	–	–	–	–
COC(=O)c1cccc2nc3cc(S(=O)(=O)c4ccc(C)cc4)ccc3nc12	8	17.5	13.5	22.2	33.3	–	–	–	–	–
CCOC(=O)c1cccc2nc3c(N)cccc3nc12	100	41.8	33.3	32	51	4.44 (≈ 16.6 µM)	> 50	> 50	> 50	40.1 (≈ 150 µM)
Nc1cccc2nc3c(C(=O)O)cccc3nc12	19.2	12.9	13.8	7.7	0	–	–	–	–	–
CCCOC(=O)c1cccc2nc3cc(N)ccc3nc12	19.6	25.5	10	26.1	16.7	–	–	–	–	–
CCOC(=O)c1cccc2nc3cc(N)ccc3nc12	44.2	11.3	31	7.7	29.4	–	–	–	–	–
COC(=O)c1cccc2nc3cc(C(=O)C(Cl)(Cl)Cl)ccc3nc12	21.8	4.8	5.3	12	0	–	–	–	–	–
CCCCOC(=O)c1cccc2nc3ccc(N)cc3nc12	34.3	23.6	26.7	24	23.3	–	–	–	–	–
COC(=O)c1cccc2nc3ccc(N)cc3nc12	37.1	18.2	23.3	4	10	–	–	–	–	–
CCCCOC(=O)c1cccc2nc3c([N+](=O)[O-])c(N)ccc3nc12	16.1	25	17.9	12.5	17.2	–	–	–	–	–
COC(=O)c1cccc2nc3cc(S(=O)(=O)c4ccc([N+](=O)[O-])cc4)ccc3nc12	18.2	0	15.8	8	6.5	–	–	–	–	–
COC(=O)c1cccc2nc3cc(C(=O)c4ccc(Cl)cc4Cl)ccc3nc12	0	0	7.1	0	3	–	–	–	–	–
CCCCOC(=O)c1cccc2nc3c(C(=O)CCCCl)cccc3nc12	0	0	10.7	8.3	6.1	–	–	–	–	–
